Measurements taken from paper PMC7316630 (Nature immunology, 2020).
Structures can show the parent of a compound that is named as a salt. Peptide text beside a SMILES is read from it. * marks the point of attachment. Cbz = O=C(OCc1ccccc1)*; CH2F = FC*

Tests used:
[1] = test system: LPS-primed THP-1 cells; assay: GSDMD membrane staining and pyroptotic bubbles, confocal microscopy; format: cell-based, human; details: 30 μM; 30 min after nigericin
Outline: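 PMA-differentiated THP-1 cells were primed with LPS (1 μg/ml, 4 hrs), pretreated for 1 hr and given nigericin. They were fixed (4% PFA), permeabilized (0.1% Triton X-100), blocked (5% BSA) and stained with an in-house mouse monoclonal anti-GSDMD antibody. Confocal images were scored for cells with membrane GSDMD staining and pyroptotic bubbles across 40 high-power fields per sample, in 5 independent experiments. Two-tailed Student's t-test was used.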

[2] = test system: LPS-primed THP-1 cells; assay: Immunoblot of caspase-1, GSDMD, pro-IL-1β cleavage and IL-1β release; format: cell-based, human; details: 30 μM, 1 hr before nigericin
[3] = test system: LPS-primed THP-1 cells; assay: ASC speck formation, immunofluorescence; format: cell-based, human; details: 30 μM, 1 hr before nigericin; 20 min after nigericin
Outline: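 THP-1 cells were differentiated with 50 nM PMA for 36 hrs, primed with LPS (1 μg/ml) for 4 hrs, and pretreated with test compound, vehicle or z-VAD-fmk, then given nigericin (20 μM). Cells on coverslips were fixed in 4% paraformaldehyde for 15 min, permeabilized in 0.1% Triton X-100 for 5 min and blocked in 5% BSA for 1 hr. ASC was then immunostained.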

[4] = target: T1, human GSDMD (Homo sapiens, UniProt P57764); format: biochemical; details: for Inhibition of GSDMD and caspase-11-mediated liposome leakage (in words): GSDMD 0.3 μM plus caspase-11 0.15 μM, LDC7559 at up to 50 μM
T1 sequence (P57764 1-484): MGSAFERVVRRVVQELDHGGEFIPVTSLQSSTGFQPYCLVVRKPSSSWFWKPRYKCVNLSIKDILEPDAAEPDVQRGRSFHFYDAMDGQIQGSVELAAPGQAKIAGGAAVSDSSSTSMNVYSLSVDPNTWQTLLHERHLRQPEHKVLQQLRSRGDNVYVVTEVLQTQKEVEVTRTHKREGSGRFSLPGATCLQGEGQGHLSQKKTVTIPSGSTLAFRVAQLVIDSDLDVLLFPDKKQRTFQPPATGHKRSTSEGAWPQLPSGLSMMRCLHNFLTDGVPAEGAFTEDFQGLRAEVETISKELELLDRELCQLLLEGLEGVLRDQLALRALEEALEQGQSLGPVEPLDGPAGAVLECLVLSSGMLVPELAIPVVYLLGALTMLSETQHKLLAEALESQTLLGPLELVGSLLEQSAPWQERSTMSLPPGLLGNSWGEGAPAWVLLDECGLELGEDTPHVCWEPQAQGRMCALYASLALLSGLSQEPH

[5] = test system: LPS-primed iBMDMs; assay: Immunoblot of caspase-1, GSDMD, pro-IL-1β cleavage and IL-1β release; format: cell-based, mouse; details: 1 hr before nigericin; lysates 1 hr later
Outline: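 Mouse iBMDMs were pretreated for 1 hr with test compound, Bay 11-7082, necrosulfonamide or z-VAD-fmk, then given nigericin. Whole cell lysates and culture supernatants were harvested 1 hr after nigericin and immunoblotted with the indicated antibodies. Data come from three independent experiments.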

[6] = test system: iBMDM; assay: LPS transfection-induced IL-1β secretion, ELISA; format: cell-based, mouse; details: 2.5 h; potency comparable to z-VAD-fmk
[7] = test system: LPS-primed THP-1; assay: LPS + nigericin cell death with or without Cu; format: cell-based, human; details: with versus without Cu(II)
[8] = test system: HT-29 cells; assay: Necroptosis induced by TNF, SMAC mimetic and z-VAD-fmk, CellTiter-Glo; format: cell-based; details: disulfiram 10 and 50 μM, NSA 2 μM, Nec 10 μM; 1 hr pretreatment; 24 hrs
Outline: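 HT-29 cells were pretreated for 1 hr. Necroptosis was then induced with TNF (20 ng/ml), SMAC mimetic (100 nM) and z-VAD-fmk (20 μM). Viability was read 24 hrs later as ATP by CellTiter-Glo luminescence.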

[9] = target: T2, pre-cleaved mouse GSDMA3 (Mus musculus, UniProt Q5Y4Y6); assay: Liposome leakage by pre-cleaved GSDMA3; format: biochemical; details: pre-cleaved mouse GSDMA3 0.3 μM
T2 sequence (Q5Y4Y6 with tags, fused parts or gaps limits assumed): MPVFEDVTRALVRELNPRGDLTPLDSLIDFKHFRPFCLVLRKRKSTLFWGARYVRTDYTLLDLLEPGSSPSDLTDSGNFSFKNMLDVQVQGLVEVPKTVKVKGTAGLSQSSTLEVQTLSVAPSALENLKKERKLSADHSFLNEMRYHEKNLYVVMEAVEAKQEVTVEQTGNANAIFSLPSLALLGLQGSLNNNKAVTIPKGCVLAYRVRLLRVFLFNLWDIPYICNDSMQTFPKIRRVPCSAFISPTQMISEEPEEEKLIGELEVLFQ

[10] = test system: Mouse iBMDMs; assay: AIM2 inflammasome cell death, poly; format: cell-based; details: 5–40 μM, 1 hr pretreatment, 4 hrs
[11] = test system: THP-1; assay: Nigericin-induced IL-1β secretion, ELISA; format: cell-based, human; details: potency comparable to z-VAD-fmk
[12] = test system: C57BL/6J mice; assay: LPS-induced sepsis, survival; format: in vivo, mouse; details: LPS 25 mg/kg; 50 mg/kg i.p. 4 hrs before and daily after LPS

**Q.** `COC(=O)C[C@H](NC(=O)[C@H](C)NC(=O)[C@@H](NC(=O)OCc1ccccc1)C(C)C)C(=O)CF` [z-VAD-fmk] (Cbz-Val-Ala-Asp(OMe)-CH2F) was tested. Which “GSDMD membrane staining and appearance of pyroptotic bubbles” value [1] did it give?
**A.** completely blocked

**Q.** And the “Proteolytic processing of caspase-1, GSDMD and pro-IL-1β” value ([2]; lysates 1 hr later)?
**A.** inhibited the processing of all 3 proteins

**Q.** What about the ASC speck formation [3] of the same molecule?
**A.** not inhibited

**Q.** What does the source list for `Cc1ccc(S(=O)(=O)/C=C/C#N)cc1` [Bay 11–7082]?
**A.** Inhibition of GSDMD and caspase-11-mediated liposome leakage (in words) [4]: moderately inhibited; Proteolytic processing of caspase-1, GSDMD and pro-IL-1β [5]: inhibited

**Q.** Which “LPS transfection-induced IL-1β secretion” value [6] does the source give for `CCN(CC)C(=S)SSC(=S)N(CC)CC` [C-23, tetraethylthiuram disulfide] here?
**A.** inhibited

**Q.** What about the “Incubation time at which inhibition of liposome leakage was seen” value ([4]; preincubation with GSDMD 2–90 min, 0–5.6 μM) of the same molecule?
**A.** ≤ 2 min

**Q.** And the “Decrease of IC50 for inhibiting pyroptosis with Cu(II)” value [7]?
**A.** 24 fold

**Q.** And the “Effect on necroptosis (cell viability)” value [8]?
**A.** no effect

**Q.** And the “IL-1β in culture supernatant” value ([2]; immunoblot)?
**A.** no IL-1β was detected

**Q.** And the “Inhibition of pore formation of pre-cleaved GSDMA3” value [9]?
**A.** did not inhibit

**Q.** And the “Effect on AIM2 inflammasome-triggered cell death” value [10]?
**A.** impaired cell death in a dose-dependent manner

**Q.** What about the “Nigericin-induced IL-1β secretion” value [11] of the same molecule?
**A.** inhibited

**Q.** What about the “Survival of Casp1–/– mice” value [12] of the same molecule?
**A.** protected

**Q.** What about the ASC speck formation [3] of the same molecule?
**A.** only modestly inhibited

**Q.** With `CN1C(=O)C(Cc2c[nH]c3ccccc23)NC1=S` (centres unmarked) [necrostatin-1] as the molecule, how does the “Effect on necroptosis (cell viability)” value [8] read?
**A.** blocked

**Q.** How did the “Inhibition of GSDMD and caspase-11-mediated liposome leakage (in words)” value (from here on “Inhibition … (in words)”) [4] turn out when `COC(=O)/C=C/C(=O)OC` [DMF, dimethyl fumarate] was run?
**A.** hardly any activity

**Q.** Which “Inhibition … (in words)” value [4] does the source give for `COc1nccnc1NS(=O)(=O)c1ccc(NC(=O)/C=C/c2ccc([N+](=O)[O-])s2)cc1` [NSA, necrosulfonamide] here?
**A.** moderately inhibited

**Q.** What about the “Effect on necroptosis (cell viability)” value [8] of the same molecule?
**A.** blocked

**Q.** What about the “Proteolytic processing of caspase-1, GSDMD and pro-IL-1β” value [5] of the same molecule?
**A.** inhibited

**Q.** Which “Inhibition … (in words)” value [4] does the source give for `C=CC(=O)N1CCC[C@@H](n2nc(-c3ccc(Oc4ccccc4)cc3)c3c(N)ncnc32)C1` [ibrutinib] here?
**A.** hardly any activity

**Q.** For `COc1ccccc1-c1cc2n(n1)Cc1ccc(NC(C)=O)cc1OC2` [LDC7559], which “Inhibition … (in words)” value [4] is on record?
**A.** no activity

**Q.** How did the “Inhibition … (in words)” value [4] turn out when `CN(C)C/C=C/C(=O)Nc1cc2c(Nc3ccc(F)c(Cl)c3)ncnc2cc1O[C@H]1CCOC1` [afatinib] was run?
**A.** hardly any activity
